Calls of active or inactive are those of the source. No cut-off for these calls is given here.
Key:
Trypanosoma cruzi [1] = experiment: Antitrypanosomal activity against Trypanosoma cruzi Columbian bloodstream forms infected in C3H mouse assessed as decrease in parasite load in 25 mg/kg/day, po administered 5 days postinfection for 10 consecutive days measured after 120 days; assay type: functional, organism-based
Trypanosoma cruzi [2] = experiment: Antitrypanosomal activity against Trypanosoma cruzi 875 epimastigotes after 24 hrs by light microscopy; assay type: functional, organism-based; conditions: Trypanosoma cruzi, 875, 24 h
Method in brief: (§1)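 Epimastigotes from 5-day exponential cultures, 5 × 10^6 parasites/ml in LIT medium, incubated at 28°C up to 96 h with DB766 0 to 32 μM or Bz 0 to 250 μM. Counted daily in a Neubauer chamber. IC50 averaged from at least three determinations in duplicate.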

Trypanosoma cruzi [3] = experiment: Antitrypanosomal activity against Trypanosoma cruzi Columbian bloodstream forms infected in C3H mouse assessed as decrease in parasite load at 50 mg/kg/day, po administered 5 days postinfection for 10 consecutive days measured after 41 days; assay type: functional, organism-based
Method in brief: (§2)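 C3H/He mice infected i.p. with 10^3 or 5 × 10^3 Colombian strain bloodstream forms. Treated daily for 10 days with 0.1 ml i.p. or by gavage, reference drug given by gavage. Parasitemia measured by the Pizzi-Brener method; n ≥ 6 parasitemic mice per group.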

Mus musculus [4] = experiment: Toxicity in […](H-2k) mouse assessed as effect on GPT level at 100 mg/kg/day, po; assay type: organism-based; design: route oral; conditions: in vivo
Trypanosoma cruzi [5] = experiment: Antitrypanosomal activity against Trypanosoma cruzi Columbian bloodstream forms infected in C3H mouse assessed as decrease in parasite load at 50 mg/kg/day, ip administered 21 days postinfection measured on day 45; assay type: functional, organism-based
Method in brief: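 C3H/He mice infected i.p. with 10^2 Colombian strain bloodstream forms. Treatment started at parasitemia onset (21 dpi) with daily doses for 10 treatments, 0.1 ml i.p. Parasitemia measured by the Pizzi-Brener method; n ≥ 6 parasitemic mice per group.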

Trypanosoma cruzi [6] = experiment: Antitrypanosomal activity against Trypanosoma cruzi Columbian bloodstream forms infected in C3H mouse assessed as reduction in parasite-induced weight loss at 100 mg/kg/day, po administered 5 days postinfection for 10 consecutive days measured after 120 days; assay type: functional, organism-based
Method in brief: (§3)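 Body weight of infected, treated mice followed from 0 to 120 dpi.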

[7] = Cytotoxicity against Swiss-Webster mouse cardiomyocytes after 72 hrs by MTT assay; assay type: cell-based, Cardiomyocyte; conditions: read-out: LC50
Method in brief: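 Primary embryonic cardiomyocytes from Swiss mice, uninfected, incubated 24 h or 72 h at 37°C, 5% CO2, with 0 to 96 μM in DMEM. MTT read at 490 nm; LC50 taken as concentration reducing viability by 50%; at least three experiments in duplicate.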

Trypanosoma cruzi [8] = experiment: Antitrypanosomal activity against Trypanosoma cruzi Y bloodstream forms infected in Swiss-Webster mouse assessed as reduction in parasite-induced weight loss at 100 mg/kg/day, ip administered 5 days postinfection for 10 consecutive days measured after 120 days; assay type: functional, organism-based; method in brief: as §3
Trypanosoma cruzi [9] = experiment: Antitrypanosomal activity against Trypanosoma cruzi Columbian bloodstream forms infected in C3H mouse assessed as decrease in parasite load at 100 mg/kg/day, ip administered 5 days postinfection for 10 consecutive days measured after 41days post infection; assay type: functional, organism-based; method in brief: as §2
Trypanosoma cruzi [10] = experiment: Antitrypanosomal activity against Trypanosoma cruzi Y bloodstream forms infected in Swiss-Webster mouse assessed as decrease in parasitemia at 100 mg/kg/day, ip administered 8 days postinfection measured on day 120; assay type: functional; conditions: route intraperitoneal
Method in brief: (§4)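 Male Swiss mice infected i.p. with 10^4 Y strain bloodstream forms. Given 0.2 ml i.p. at 5 and 8 dpi, or daily for 10 days from 5 dpi; reference drug given by gavage. Parasitemia measured by the Pizzi-Brener method, cumulative mortality checked daily to 120 dpi, n ≥ 6 per group.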

Trypanosoma cruzi [11] = experiment: Antitrypanosomal activity against bloodstream forms of Trypanosoma cruzi CL after 24 hrs by light microscopy in presence of 50% mouse blood; assay type: functional, organism-based
Method in brief: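 Bloodstream trypomastigotes kept at 4°C for 24 h in freshly isolated 50% mouse blood with serial dilutions (up to 32 μM). Motile live parasites counted in a Neubauer chamber by light microscopy; IC50 calculated as concentration reducing parasite number by 50%.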

Trypanosoma cruzi [12] = experiment: Antitrypanosomal activity against bloodstream forms of Trypanosoma cruzi Y infected in Swiss mouse cardiomyocytes assessed as intracellular parasitemia at 10.6 uM after 72 hrs by Pizzi-Brener method; assay type: functional, organism-based
Trypanosoma cruzi [13] = experiment: Antitrypanosomal activity against Trypanosoma cruzi Y bloodstream forms infected in Swiss-Webster mouse assessed as decrease in cardiac parasite load at 100 mg/kg/day, ip administered 5 days postinfection for 10 alternate days measured after 14 days postinfection; assay type: functional, Heart; design: scale not given: the % may be the effect or the level left; conditions: route intraperitoneal
Trypanosoma cruzi [14] = experiment: Antitrypanosomal activity against Trypanosoma cruzi Y bloodstream forms infected in Swiss-Webster mouse assessed as survival of mouse at 25 mg/kg/day, ip administered 8 days postinfection measured on day 120; assay type: functional, organism-based; method in brief: as §4
Mus musculus [15] = experiment: Toxicity in […](H-2k) mouse assessed as effect on GPT level at 100 mg/kg/day, […]; assay type: organism-based; conditions: in vivo
Trypanosoma cruzi [16] = experiment: Antitrypanosomal activity against bloodstream forms of Trypanosoma cruzi Y after 24 hrs by light microscopy in presence of 96% mouse blood; assay type: functional, organism-based
Method in brief: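 Bloodstream trypomastigotes held at 4°C in freshly isolated mouse blood (96%) with serial dilutions up to 32 μM. Live motile parasites counted by light microscopy in a Neubauer chamber, giving an IC50 for each exposure time.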

Trypanosoma cruzi [17] = experiment: Antitrypanosomal activity against bloodstream forms of Trypanosoma cruzi Y infected in Swiss mouse cardiomyocytes assessed as parasite mitochondrial swelling at 10 ug/ml after 2 hrs by transmission electron microscopy; assay type: functional, organism-based
Method in brief: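 Y-strain bloodstream trypomastigotes treated 2 to 24 h at 37°C. Fixed 60 min at 4°C in 2.5% glutaraldehyde in 0.1 M cacodylate, pH 7.2. Postfixed 1 h at 4°C in 1% OsO4 with 0.8% potassium ferricyanide. Acetone-dehydrated, Epon-embedded, sections stained with uranyl acetate and lead citrate, ultrastructure examined by TEM.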

Mus musculus [18] = experiment: Cardiotoxicity in […] mouse assessed as effect on heart rate level at 100 mg/kg/day, ip; assay type: toxicity, organism-based; design: route intraperitoneal; conditions: in vivo
Method in brief: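 Colombian strain, 5 × 10³ bloodstream forms i.p. into male C3H/He mice; 100 mg/kg/day given i.p. or by gavage (0.1 ml) daily for 10 doses from parasitemia onset. Mice sedated with diazepam (20 mg/kg i.p.), supine; eight-lead ECG from subcutaneous limb needle electrodes plus precordial lead II. Signal-averaged ECG; heart rate as beats per minute.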

Trypanosoma cruzi [19] = experiment: Antitrypanosomal activity against Trypanosoma cruzi Columbian bloodstream forms infected in C3H mouse assessed as decrease in parasite load at 100 mg/kg/day, ip administered 5 days postinfection for 10 consecutive days measured after 31 days; assay type: functional; design: scale not given: the % may be the effect or the level left; conditions: route intraperitoneal; method in brief: as §2
Trypanosoma cruzi [20] = experiment: Antitrypanosomal activity against Trypanosoma cruzi Y bloodstream forms after 2 hrs by light microscopy; assay type: functional, organism-based
Method in brief: (§5)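 Bloodstream trypomastigotes from infected Swiss mice at peak parasitemia, 5.0 × 10^6 cells/ml in RPMI 1640 with 5% FBS. Exposed at 37°C to serial dilutions from 0 to 32 μM. Motile live parasites counted by light microscopy in a Neubauer chamber, then IC50 calculated.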

Trypanosoma cruzi [21] = experiment: Antitrypanosomal activity against Trypanosoma cruzi RBVIII epimastigotes after 24 hrs by light microscopy; assay type: functional, organism-based; method in brief: as §1
Trypanosoma cruzi [22] = experiment: Antitrypanosomal activity against Trypanosoma cruzi Y bloodstream forms infected in Swiss-Webster mouse assessed as survival of mouse at 50 mg/kg/day, ip p administered 5 days postinfection for 10 consecutive days measured on day 120; assay type: functional, organism-based; method in brief: as §4
Trypanosoma cruzi [23] = experiment: Antitrypanosomal activity against bloodstream forms of Trypanosoma cruzi Y after 24 hrs by light microscopy; assay type: functional, organism-based; method in brief: as §5

In the case of CC(C)Oc1cc(NC(=N)c2ccccn2)ccc1-c1ccc(-c2ccc(NC(=N)c3ccccn3)cc2OC(C)C)o1, the Activity (Trypanosoma cruzi [1]) is reported as “inactive”, the IC50 (Trypanosoma cruzi [2]) is reported as 60 nM and the IC90 (Trypanosoma cruzi [2]) is reported as 240 nM. For the same molecule, the Activity (Trypanosoma cruzi [3]) was “Active”, the Activity (Mus musculus [4]) was “Non-toxic” and the Activity (Trypanosoma cruzi [5]) was “inactive”. The Activity (Trypanosoma cruzi [6]) was “inactive”, the CC50 at 72 h [7] was 16400 nM and the Activity (Trypanosoma cruzi [8]) was “Active”. For the same molecule, the Activity (Trypanosoma cruzi [9]) was “Active”, the inhibition in vivo at 100 mg/kg/day (Trypanosoma cruzi [10]) was over 99% and the IC50 (Trypanosoma cruzi [11]) was 710 nM. The IC50 (Trypanosoma cruzi [12]) was 25 nM, the Activity (Trypanosoma cruzi [13]) was 94% and the Activity (Trypanosoma cruzi [14]) was “Active”. The Activity (Mus musculus [15]) was “Non-toxic”, the IC50 (Trypanosoma cruzi [16]) was 60 nM and the Activity (Trypanosoma cruzi [17]) was “Active”. The Activity (Mus musculus [18]) was “Toxic”, the Activity (Trypanosoma cruzi [19]) was 100% and the IC50 (Trypanosoma cruzi [20]) was 1140 nM. For the same molecule, the IC50 (Trypanosoma cruzi [21]) was 180 nM, the IC90 (Trypanosoma cruzi [21]) was 440 nM and the Activity (Trypanosoma cruzi [22]) was “Active”. It also gave an IC50 (Trypanosoma cruzi [23]) of 110 nM.

From ChEMBL document CHEMBL1649306, “Arylimidamide DB766, a potential chemotherapeutic candidate for Chagas' disease treatment” (Antimicrob Agents Chemother, 2010)
